# Experimental data: ChEMBL document CHEMBL2010643 (Bioorg Med Chem Lett, 2012)
# Activity calls are given as the source filed them. The calls are words filed in the database; no cut-off is given here.
# Columns and labels:
# [1] = target: Angiopoietin-1 receptor (Homo sapiens) (UniProt Q02763); assay: Inhibition of TIE2 assessed as residual activity at 1 uM relative to control
# [2] = target: Death-associated protein kinase 1 (Homo sapiens) (UniProt P53355); assay: Inhibition of DAPK1 assessed as residual activity at 10 uM relative to control
# [3] = target: Mitogen-activated protein kinase 15 (Homo sapiens) (UniProt Q8TD08); assay: Inhibition of ERK8 assessed as residual activity at 10 uM relative to control
# [4] = target: Inhibitor of nuclear factor kappa-B kinase subunit beta (Homo sapiens) (UniProt O14920); assay: Inhibition of IKKbeta assessed as residual activity at 10 uM relative to control
# [5] = target: Dual specificity mitogen-activated protein kinase kinase 2 (Homo sapiens) (UniProt P36507); assay: Inhibition of MKK2 assessed as residual activity at 10 uM relative to control
# [6] = target: Dual specificity mitogen-activated protein kinase kinase 6 (Homo sapiens) (UniProt P52564); assay: Inhibition of MKK6 assessed as residual activity at 10 uM relative to control
# [7] = target: Serine/threonine-protein kinase 16 (Homo sapiens) (UniProt O75716); assay: Inhibition of MPSK1 assessed as residual activity at 10 uM relative to control
# [8] = target: Mitogen-activated protein kinase 14 (Homo sapiens) (UniProt Q16539); assay: Inhibition of p38alpha MAPK assessed as residual activity at 10 uM relative to control
# Procedure, shortened: (§1)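 Radioactivity-based enzymatic kinase assays run across a 124-kinase profiling panel (Dundee), reporting the remaining kinase activity relative to a control.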
# [9] = target: Mitogen-activated protein kinase 13 (Homo sapiens) (UniProt O15264); assay: Inhibition of p38delta MAPK assessed as residual activity at 10 uM relative to control; procedure, shortened: as §1
# [10] = target: Serine/threonine-protein kinase PAK 5 (Homo sapiens) (UniProt Q9P286); assay: Inhibition of PAK5 assessed as residual activity at 10 uM relative to control
# [11] = target: Serine/threonine-protein kinase pim-1 (Homo sapiens) (UniProt P11309); assay: Inhibition of PIM1 assessed as residual activity at 10 uM relative to control
# [12] = target: Serine/threonine-protein kinase pim-2 (Homo sapiens) (UniProt Q9P1W9); assay: Inhibition of PIM2 assessed as residual activity at 10 uM relative to control
# [13] = target: RAC-alpha serine/threonine-protein kinase (Homo sapiens) (UniProt P31749); assay: Inhibition of PKBalpha assessed as residual activity at 10 uM relative to control
# [14] = target: T1, Leucine-rich repeat serine/threonine-protein kinase 2 (Homo sapiens, UniProt Q5S007); assay: Inhibition of wild-type LRRK2 phosphorylation at Ser910 expressed in HEK293 cells after 90 mins by immunoblot analysis; type: cell-based
# Procedure, shortened: (§2)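 HEK293 cells stably expressing wild-type GFP-LRRK2 exposed to DMSO or increasing inhibitor concentrations for 90 min. Lysates immunoblotted for LRRK2 phosphorylated at Ser910 and Ser935 and for total LRRK2.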
# [15] = target: T1, Leucine-rich repeat serine/threonine-protein kinase 2; assay: Inhibition of wild-type LRRK2 phosphorylation at Ser935 expressed in HEK293 cells after 90 mins by immunoblot analysis; type: cell-based; procedure, shortened: as §2
# [16] = tested on: Brain; assay: AUClast in Swiss albino mouse brain at 10 mg/kg, po; type: ADME, organism-based; set-up: time 0 - last, dose 10 mg/kg, route oral; settings: in vivo
# Procedure, shortened: (§3)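 Male Swiss Albino mice were given a single dose, either intravenous at 1 mg/kg or oral at 10 mg/kg. AUClast was measured in plasma and in brain. Half-life, plasma clearance, volume of distribution and oral bioavailability were derived from the plasma data.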
# [17] = Half life in Swiss albino mouse at 1 mg/kg, iv; type: ADME, organism-based; set-up: dose 1 mg/kg, route intravenous; settings: in vivo; procedure, shortened: as §3
# [18] = target: Protein kinase C alpha type (Homo sapiens) (UniProt P17252); assay: Inhibition of PKCalpha assessed as residual activity at 10 uM relative to control
# [19] = target: MAP kinase-activated protein kinase 5 (Homo sapiens) (UniProt Q8IW41); assay: Inhibition of PRAK assessed as residual activity at 10 uM relative to control
# [20] = target: Dual specificity protein kinase TTK (Homo sapiens) (UniProt P33981); assay: Inhibition of TTK assessed as residual activity at 10 uM relative to control; procedure, shortened: as §1
# [21] = target: Dual specificity tyrosine-phosphorylation-regulated kinase 2 (Homo sapiens) (UniProt Q92630); assay: Inhibition of DYRK2 assessed as residual activity at 1 uM relative to control
# Procedure, shortened: (§4)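 Standard radioactivity-based enzymatic assays were run across a 124-kinase panel (Dundee profiling), with compound at 1 µM. Kinase activity was expressed relative to control.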
# [22] = tested on: Mus musculus; assay: Inhibition of LRRK2 phosphorylation at Ser910 in C57BL/6 mouse kidney at 10 mg/kg, po administered for 8 hrs followed by 2 hrs dosing; type: functional, organism-based; set-up: dose 10 mg/kg
# Procedure, shortened: (§5)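 Mice were dosed by oral gavage at 10 or 50 mg/kg. Brain, spleen and kidney were collected. Endogenous LRRK2 was resolved by SDS–PAGE and blotted with phospho-specific antibodies to Ser910 and Ser935 and with an antibody to total LRRK2.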
# [23] = tested on: Mus musculus; assay: Inhibition of LRRK2 phosphorylation at Ser935 in C57BL/6 mouse kidney at 10 mg/kg, po administered for 8 hrs followed by 2 hrs dosing; type: functional, organism-based; set-up: dose 10 mg/kg; procedure, shortened: as §5
# [24] = tested on: Mus musculus; assay: Inhibition of LRRK2 phosphorylation at Ser910 in C57BL/6 mouse brain at 10 to 50 mg/kg, po administered for 8 hrs followed by 2 hrs dosing; type: functional, organism-based; procedure, shortened: as §5
# [25] = target: Eukaryotic elongation factor 2 kinase (Homo sapiens) (UniProt O00418); assay: Inhibition of EF2K assessed as residual activity at 1 uM relative to control; procedure, shortened: as §4
# [26] = target: Inhibitor of nuclear factor kappa-B kinase subunit beta (Homo sapiens) (UniProt O14920); assay: Inhibition of IKKbeta assessed as residual activity at 1 uM relative to control
# [27] = target: Serine/threonine-protein kinase STK11 (Homo sapiens) (UniProt Q15831); assay: Inhibition of LKB1 assessed as residual activity at 1 uM relative to control
# [28] = target: Mitogen-activated protein kinase kinase kinase 1 (Homo sapiens) (UniProt Q13233); assay: Inhibition of MEKK1 assessed as residual activity at 1 uM relative to control
# [29] = target: Dual specificity mitogen-activated protein kinase kinase 1 (Homo sapiens) (UniProt Q02750); assay: Inhibition of MKK1 assessed as residual activity at 1 uM relative to control
# [30] = target: Serine/threonine-protein kinase 16 (Homo sapiens) (UniProt O75716); assay: Inhibition of MPSK1 assessed as residual activity at 1 uM relative to control
# [31] = target: Serine/threonine-protein kinase 26 (Homo sapiens) (UniProt Q9P289); assay: Inhibition of MST4 assessed as residual activity at 1 uM relative to control
# [32] = target: Serine/threonine-protein kinase PAK 5 (Homo sapiens) (UniProt Q9P286); assay: Inhibition of PAK5 assessed as residual activity at 1 uM relative to control
# [33] = target: MAP kinase-activated protein kinase 5 (Homo sapiens) (UniProt Q8IW41); assay: Inhibition of PRAK assessed as residual activity at 1 uM relative to control
# [34] = Inhibition of CK1 assessed as residual activity at 1 uM relative to control
# [35] = target: Serine/threonine-protein kinase PLK1 (Homo sapiens) (UniProt P53350); assay: Inhibition of PLK1 assessed as residual activity at 1 uM relative to control
# Sequence of MAP kinase-activated protein kinase 5 (Homo sapiens) (Q8IW41 whole entry): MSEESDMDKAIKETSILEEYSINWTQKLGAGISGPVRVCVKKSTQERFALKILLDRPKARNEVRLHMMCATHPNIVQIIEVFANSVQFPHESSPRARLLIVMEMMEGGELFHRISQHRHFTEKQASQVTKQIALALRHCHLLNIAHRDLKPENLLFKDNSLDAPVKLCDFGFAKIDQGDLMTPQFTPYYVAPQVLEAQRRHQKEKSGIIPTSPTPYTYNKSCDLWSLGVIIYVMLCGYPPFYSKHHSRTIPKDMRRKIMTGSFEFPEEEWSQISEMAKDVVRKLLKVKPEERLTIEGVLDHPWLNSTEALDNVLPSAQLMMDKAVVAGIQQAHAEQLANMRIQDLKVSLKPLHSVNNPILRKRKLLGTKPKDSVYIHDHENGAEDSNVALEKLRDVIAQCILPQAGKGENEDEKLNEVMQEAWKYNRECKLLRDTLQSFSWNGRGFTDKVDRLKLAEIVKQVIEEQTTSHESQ
# Sequence of Inhibitor of nuclear factor kappa-B kinase subunit beta (Homo sapiens) (O14920 whole entry): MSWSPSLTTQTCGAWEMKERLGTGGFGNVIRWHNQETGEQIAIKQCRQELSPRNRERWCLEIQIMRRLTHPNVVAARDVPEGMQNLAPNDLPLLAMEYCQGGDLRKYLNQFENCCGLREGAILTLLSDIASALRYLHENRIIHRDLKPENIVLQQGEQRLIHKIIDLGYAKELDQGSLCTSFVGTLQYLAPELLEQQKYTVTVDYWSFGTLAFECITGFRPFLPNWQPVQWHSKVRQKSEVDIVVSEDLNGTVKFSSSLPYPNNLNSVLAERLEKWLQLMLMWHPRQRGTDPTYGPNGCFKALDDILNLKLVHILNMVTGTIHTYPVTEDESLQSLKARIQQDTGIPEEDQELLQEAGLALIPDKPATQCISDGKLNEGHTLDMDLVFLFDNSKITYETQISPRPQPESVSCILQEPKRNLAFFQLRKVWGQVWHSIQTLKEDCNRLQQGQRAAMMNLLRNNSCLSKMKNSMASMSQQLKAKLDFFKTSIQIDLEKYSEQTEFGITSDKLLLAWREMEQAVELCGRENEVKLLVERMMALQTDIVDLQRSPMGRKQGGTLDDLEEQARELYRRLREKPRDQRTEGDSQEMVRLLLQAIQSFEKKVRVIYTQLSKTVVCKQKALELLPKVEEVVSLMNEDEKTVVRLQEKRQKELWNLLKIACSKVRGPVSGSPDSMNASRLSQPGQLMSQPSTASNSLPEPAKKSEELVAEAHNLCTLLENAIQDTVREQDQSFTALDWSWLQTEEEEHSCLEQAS
# Sequence of Serine/threonine-protein kinase PAK 5 (Homo sapiens) (Q9P286 whole entry, looked up): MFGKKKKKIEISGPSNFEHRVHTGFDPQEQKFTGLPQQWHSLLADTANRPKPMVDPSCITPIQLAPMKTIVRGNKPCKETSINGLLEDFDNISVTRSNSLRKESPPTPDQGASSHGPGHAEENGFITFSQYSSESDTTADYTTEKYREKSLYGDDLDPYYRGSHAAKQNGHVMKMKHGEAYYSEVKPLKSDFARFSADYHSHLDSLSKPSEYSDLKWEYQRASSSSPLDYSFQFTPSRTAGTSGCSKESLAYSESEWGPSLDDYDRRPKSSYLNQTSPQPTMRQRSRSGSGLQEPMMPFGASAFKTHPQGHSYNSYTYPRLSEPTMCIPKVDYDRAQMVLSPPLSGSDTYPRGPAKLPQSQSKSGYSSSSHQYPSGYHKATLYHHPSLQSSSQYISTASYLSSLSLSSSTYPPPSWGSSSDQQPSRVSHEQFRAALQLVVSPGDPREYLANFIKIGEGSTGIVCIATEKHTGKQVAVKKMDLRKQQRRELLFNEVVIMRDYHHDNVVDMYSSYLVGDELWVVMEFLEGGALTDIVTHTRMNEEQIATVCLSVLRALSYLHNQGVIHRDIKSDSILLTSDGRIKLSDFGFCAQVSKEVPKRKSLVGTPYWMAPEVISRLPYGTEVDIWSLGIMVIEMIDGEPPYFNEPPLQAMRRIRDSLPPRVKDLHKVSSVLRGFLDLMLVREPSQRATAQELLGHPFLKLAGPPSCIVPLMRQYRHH
# T1 sequence (Q5S007 whole entry): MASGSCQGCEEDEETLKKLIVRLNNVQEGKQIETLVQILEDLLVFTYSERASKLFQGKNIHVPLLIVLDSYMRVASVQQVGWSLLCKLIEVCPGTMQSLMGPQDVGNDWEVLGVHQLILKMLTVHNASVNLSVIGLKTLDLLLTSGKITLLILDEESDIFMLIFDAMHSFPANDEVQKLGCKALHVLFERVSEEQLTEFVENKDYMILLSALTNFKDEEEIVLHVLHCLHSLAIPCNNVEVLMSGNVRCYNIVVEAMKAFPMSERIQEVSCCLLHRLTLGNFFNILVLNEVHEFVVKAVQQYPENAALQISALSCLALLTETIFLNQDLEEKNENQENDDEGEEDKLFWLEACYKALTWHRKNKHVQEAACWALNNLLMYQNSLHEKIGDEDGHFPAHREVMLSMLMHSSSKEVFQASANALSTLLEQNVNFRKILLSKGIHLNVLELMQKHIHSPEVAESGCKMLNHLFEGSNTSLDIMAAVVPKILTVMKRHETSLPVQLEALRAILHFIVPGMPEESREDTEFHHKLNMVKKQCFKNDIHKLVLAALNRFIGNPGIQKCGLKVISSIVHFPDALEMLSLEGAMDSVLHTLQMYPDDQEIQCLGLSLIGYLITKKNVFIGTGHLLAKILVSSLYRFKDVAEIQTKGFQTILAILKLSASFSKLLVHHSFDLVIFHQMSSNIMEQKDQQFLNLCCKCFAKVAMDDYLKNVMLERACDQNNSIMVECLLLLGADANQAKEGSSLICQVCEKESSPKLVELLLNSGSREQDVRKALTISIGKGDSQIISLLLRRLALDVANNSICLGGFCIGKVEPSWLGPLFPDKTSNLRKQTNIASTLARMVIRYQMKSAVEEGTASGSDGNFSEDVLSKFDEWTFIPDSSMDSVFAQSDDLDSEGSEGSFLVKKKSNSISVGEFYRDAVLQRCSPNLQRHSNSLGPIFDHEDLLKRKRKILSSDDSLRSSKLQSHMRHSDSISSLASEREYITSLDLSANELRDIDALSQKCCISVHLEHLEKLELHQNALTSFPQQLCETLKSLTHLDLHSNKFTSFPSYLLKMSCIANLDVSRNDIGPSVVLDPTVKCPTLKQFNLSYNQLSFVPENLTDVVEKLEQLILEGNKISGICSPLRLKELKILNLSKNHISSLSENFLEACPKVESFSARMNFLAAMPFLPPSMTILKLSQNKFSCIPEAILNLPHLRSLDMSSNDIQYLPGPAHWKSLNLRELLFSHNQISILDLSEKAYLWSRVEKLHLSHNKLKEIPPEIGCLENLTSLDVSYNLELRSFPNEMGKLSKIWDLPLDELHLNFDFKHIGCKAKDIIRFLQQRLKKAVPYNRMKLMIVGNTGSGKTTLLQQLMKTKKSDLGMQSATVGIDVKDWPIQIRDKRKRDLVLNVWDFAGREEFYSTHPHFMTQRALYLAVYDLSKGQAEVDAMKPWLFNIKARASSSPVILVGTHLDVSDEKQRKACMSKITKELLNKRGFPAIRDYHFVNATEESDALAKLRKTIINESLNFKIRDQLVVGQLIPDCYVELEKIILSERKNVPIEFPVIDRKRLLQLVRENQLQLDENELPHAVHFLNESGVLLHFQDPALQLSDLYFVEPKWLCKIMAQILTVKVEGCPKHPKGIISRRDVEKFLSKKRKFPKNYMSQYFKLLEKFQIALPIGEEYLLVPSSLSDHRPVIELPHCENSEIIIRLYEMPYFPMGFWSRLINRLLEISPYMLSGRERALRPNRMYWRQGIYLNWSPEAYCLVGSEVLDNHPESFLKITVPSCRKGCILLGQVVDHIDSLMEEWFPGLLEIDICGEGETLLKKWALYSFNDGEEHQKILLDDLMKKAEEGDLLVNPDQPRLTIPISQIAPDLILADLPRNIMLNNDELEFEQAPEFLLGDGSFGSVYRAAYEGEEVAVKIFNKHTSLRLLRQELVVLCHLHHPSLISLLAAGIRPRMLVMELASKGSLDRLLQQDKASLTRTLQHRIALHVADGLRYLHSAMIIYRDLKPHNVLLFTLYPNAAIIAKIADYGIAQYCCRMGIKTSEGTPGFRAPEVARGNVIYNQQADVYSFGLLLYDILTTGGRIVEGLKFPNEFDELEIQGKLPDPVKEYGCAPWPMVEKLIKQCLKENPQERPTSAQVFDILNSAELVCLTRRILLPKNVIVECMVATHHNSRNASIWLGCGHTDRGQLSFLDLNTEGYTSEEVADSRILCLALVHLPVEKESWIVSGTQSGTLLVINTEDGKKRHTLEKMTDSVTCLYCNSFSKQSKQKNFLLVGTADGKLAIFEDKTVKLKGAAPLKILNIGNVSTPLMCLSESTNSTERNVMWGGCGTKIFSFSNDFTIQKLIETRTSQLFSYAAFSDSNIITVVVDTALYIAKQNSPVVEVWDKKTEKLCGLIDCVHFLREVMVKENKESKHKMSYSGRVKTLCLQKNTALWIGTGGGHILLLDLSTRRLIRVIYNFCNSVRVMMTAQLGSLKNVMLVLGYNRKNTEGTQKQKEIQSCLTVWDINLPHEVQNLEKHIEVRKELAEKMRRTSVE
# Sequence of Serine/threonine-protein kinase 16 (Homo sapiens) (O75716 whole entry): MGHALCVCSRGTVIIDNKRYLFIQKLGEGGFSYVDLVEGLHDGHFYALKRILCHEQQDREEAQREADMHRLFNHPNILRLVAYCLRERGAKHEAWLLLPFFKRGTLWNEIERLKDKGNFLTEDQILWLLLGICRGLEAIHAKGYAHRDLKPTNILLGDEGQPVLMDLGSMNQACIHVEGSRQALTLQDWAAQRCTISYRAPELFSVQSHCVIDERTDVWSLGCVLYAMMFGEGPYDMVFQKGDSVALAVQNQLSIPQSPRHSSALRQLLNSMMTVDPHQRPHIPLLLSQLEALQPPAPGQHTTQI
# Sequence of Serine/threonine-protein kinase pim-2 (Homo sapiens) (Q9P1W9 whole entry, looked up): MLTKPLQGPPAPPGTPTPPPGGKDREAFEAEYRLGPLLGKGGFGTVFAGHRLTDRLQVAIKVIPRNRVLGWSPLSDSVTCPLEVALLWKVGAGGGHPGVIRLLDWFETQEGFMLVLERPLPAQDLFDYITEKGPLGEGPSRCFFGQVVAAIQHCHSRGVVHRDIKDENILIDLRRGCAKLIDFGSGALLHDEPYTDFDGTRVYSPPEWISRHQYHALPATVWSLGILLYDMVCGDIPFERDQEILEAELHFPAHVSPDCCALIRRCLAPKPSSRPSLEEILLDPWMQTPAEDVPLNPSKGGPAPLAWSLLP
smiles,measurement,setting,value
COc1cc(N2CCC(N3CCN(C)CC3)CC2)ccc1Nc1ncc(Cl)c(Nc2ccccc2S(=O)(=O)C(C)C)n1 [TAE-684],Activity,[1],18%
same,Activity,[2],79%
same,Activity,[3],26%
same,Activity,[4],107%
same,Activity,[5],30%
same,Activity,[6],75%
same,Activity,[7],96%
same,Activity,[8],79%
same,Activity,[9],87%
same,Activity,[10],35%
same,Activity,[11],101%
same,Activity,[12],107%
same,Activity,[13],109%
same,inhibition,[14],Dose-dependent effect
same,inhibition,[15],Dose-dependent effect
same,AUClast,[16],14430 ng·h/mL
same,half-life,[17],11.3 h
same,Activity,[18],122%
same,Activity,[19],110%
same,Activity,[20],47%
same,Activity,[21],105%
same,inhibition,[22],Active
same,inhibition,[23],Active
same,inhibition,[24],inactive
same,Activity,[25],96%
same,Activity,[26],98%
same,Activity,[27],94%
same,Activity,[28],109%
same,Activity,[29],91%
same,Activity,[30],102%
same,Activity,[31],92%
same,Activity,[32],66%
same,Activity,[33],101%
same,Activity,[34],102%
same,Activity,[35],38%
